Source: ChEMBL document CHEMBL2176900, “Design and synthesis of a novel series of bicyclic heterocycles as potent γ-secretase modulators” (J Med Chem, 2012)
Converted amounts (≈) assume the structure as drawn. The source made the active and inactive calls. The rule behind the calls is not given here.

Legend:
[1] = test system: Mus musculus; assay: Antialzheimer activity in CD1 mouse assessed as amyloid beta 42 level in brain at 30 mg/kg, po at 24 hrs by ELISA relative to control; type: functional
How it was run: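 Male CD1 SPF mice, fasted overnight, got a single oral dose of 10 or 30 mg/kg. At each time point the right brain hemisphere was homogenized in 0.4% DEA/50 mM NaCl with protease inhibitors and spun at 221300g for 50 min. The supernatant was neutralized with Tris-HCl pH 6.8. Aβ38 or Aβ42 was read by sandwich ELISA with a fluorogenic peroxidase substrate (ex 320/em 420 nm). Results are mean % change versus T = 0 h, n = 4.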

[2] = Fraction unbound in mouse plasma; type: ADME, cell-free
[3] = Plasma concentration in CD1 mouse at 30 mg/kg, po at 4 hrs by LC-MS/MS analysis; type: ADME, organism-based; parameters: dose 30 mg/kg, route oral
How it was run: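 Single oral dose to overnight-fasted male CD1 mice in 20% Captisol suspension. Plasma was taken at 4 h by decapitation into EDTA tubes and spun at 1900g for 10 min at 4 °C. Compound was measured by a qualified LC-MS/MS method. Values are geometric means of at least four runs.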

[4] = test system: Mus musculus; assay: Inhibition of gamma-secretase in CD1 mouse assessed as total amyloid beta level in brain at 10 mg/kg, po at 4 hrs by ELISA relative to control; type: functional; parameters: scale not given: the % may be the effect or the level left
How it was run: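 Fasted male CD1 SPF mice were dosed orally at 10 or 30 mg/kg in 20% Captisol. Right hemisphere was homogenized in 0.4% DEA/50 mM NaCl and the high-speed supernatant neutralized. Aβtotal ELISA used N-terminal JRF/rAβ/2 capture, biotinylated 4G8 and streptavidin-peroxidase, then a fluorogenic substrate (ex 320/em 420 nm). Standards spanned 10000–0.3 pg/mL. Values are % change vs T = 0 h, n = 4.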

[5] = test system: Mus musculus; assay: Reduction in total amyloid beta level in CD1 mouse at 30 mg/kg, po at 4 hrs by ELISA relative to control; type: functional, organism-based; parameters: dose 30 mg/kg
How it was run: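 Overnight-fasted male CD1 Swiss SPF mice were given a single oral dose as a suspension in 20% Captisol in water. Brains were taken at 4 h and the right hemisphere homogenized in 0.4% DEA/50 mM NaCl with protease inhibitors, then spun at 221300g for 50 min. The neutralized supernatant was read by Aβtotal ELISA (capture JRF/rAβ/2, biotinylated 4G8, streptavidin-peroxidase, QuantaBlu, ex 320/em 420 nm). Values are % change versus untreated animals, n ≥ 6.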

[6] = test system: Rattus norvegicus; assay: Antialzheimer activity in Sprague-Dawley rat assessed as amyloid beta 37 level in brain at 10 mg/kg, po at 2 hrs by ELISA relative to control; type: functional
How it was run: (§1)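 Male Sprague-Dawley rats (180-220 g), fasted overnight, were given 10 mg/kg by gastric intubation as a 5 mg/mL suspension in 0.5% methocellulose. At 2, 4, 7 and 25 h, 50 μL CSF was taken from the cisterna magna under isoflurane, then brain was collected. Aβ37/38/40/42 were measured by MesoScale Discovery sandwich immunoassays. Results are mean % change versus T = 0 h, n = 5.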

[7] = test system: Rattus norvegicus; assay: Antialzheimer activity in Sprague-Dawley rat assessed as amyloid beta 40 level in brain at 10 mg/kg, po at 7 hrs by ELISA relative to control; type: functional; how it was run: as §1
[8] = Plasma concentration in Sprague-Dawley rat at 10 mg/kg, po at 4 hrs by LC-MS/MS analysis; type: ADME, organism-based; parameters: dose 10 mg/kg, route oral
How it was run: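 Overnight-fasted male Sprague-Dawley rats (180–220 g) were given 10 mg/kg by gastric intubation of a 5 mg/mL suspension in 0.5% methocellulose. Blood was collected after decapitation at 2, 4, 7 and 25 h under isoflurane anaesthesia. Plasma compound was measured as in the mouse assay, n = 5.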

[9] = Lipophilicity, log P of the compound; type: physicochemical; details: octanol/water
[10] = test system: Rattus norvegicus; assay: Antialzheimer activity in Sprague-Dawley rat assessed as amyloid beta 42 level in brain at 10 mg/kg, po at 7 hrs by ELISA relative to control; type: functional; how it was run: as §1
[11] = test system: Rattus norvegicus; assay: Antialzheimer activity in Sprague-Dawley rat assessed as amyloid beta 42 level in CSF at 10 mg/kg, po at 7 hrs by ELISA relative to control; type: functional; how it was run: as §1
[12] = target: Gamma-secretase (Homo sapiens) (UniProt Q96BI3+Q9NZ42+Q8WW43+P49768+Q92542+P49810); assay: Inhibition of gamma-secretase in human SK-N-BE(2) cells expressing wild type APP 695 assessed as reduction in total amyloid beta level up to 10 uM after overnight incubation by sandwich immunoassay; type: cell-based
How it was run: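 SK-N-BE(2) cells with wild-type APP695 were plated at 10⁴ cells/well in supplemented Ultraculture with test compound at several concentrations. They were incubated overnight at 37 °C, 5% CO₂. Supernatant Aβtotal was measured by AlphaLisa sandwich immunoassay (JRF/AβN/25 capture, biotinylated 4G8). Data are % of the maximum Aβtotal seen without compound.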

[13] = target: T1, Neuromedin-K receptor (Homo sapiens) (UniProt P29371); assay: Inhibition of NK3 receptor at 10 uM
T1 sequence (whole entry): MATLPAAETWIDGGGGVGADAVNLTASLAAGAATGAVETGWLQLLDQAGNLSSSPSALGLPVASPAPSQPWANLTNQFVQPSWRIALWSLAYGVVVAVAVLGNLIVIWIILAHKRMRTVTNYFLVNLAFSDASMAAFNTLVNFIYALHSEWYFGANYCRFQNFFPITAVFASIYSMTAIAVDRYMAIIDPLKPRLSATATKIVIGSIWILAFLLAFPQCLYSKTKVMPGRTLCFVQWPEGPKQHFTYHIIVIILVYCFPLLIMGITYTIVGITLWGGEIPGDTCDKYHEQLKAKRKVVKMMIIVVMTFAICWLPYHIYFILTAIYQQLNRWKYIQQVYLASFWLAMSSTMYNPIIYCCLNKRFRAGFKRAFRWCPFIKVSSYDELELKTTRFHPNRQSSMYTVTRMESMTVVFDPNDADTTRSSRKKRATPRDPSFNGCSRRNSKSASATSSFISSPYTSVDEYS

[14] = Thermodynamic solubility in 0.01N HCl; details: read-out: Therm_solubility
[15] = test system: Plasma; assay: Plasma concentration in CD1 mouse at 30 mg/kg, po at 48 hrs by LC-MS/MS analysis; type: ADME, organism-based; parameters: dose 30 mg/kg, route oral; details: in vivo, BLD = below limit of detection
How it was run: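 Mice received a single 10 or 30 mg/kg oral dose. Plasma was sampled at several time points up to 48 h, with EDTA plasma obtained by centrifugation at 1900g, 10 min, 4 °C. Compound was quantified by LC-MS/MS, n = 4.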

[16] = test system: Rattus norvegicus; assay: Antialzheimer activity in Sprague-Dawley rat assessed as amyloid beta 37 level in CSF at 10 mg/kg, po at 4 hrs by ELISA relative to control; type: functional; how it was run: as §1

In the case of `COc1nc(Nc2cccc3c2nc(-c2ccc(F)cc2)n3C)ccc1-n1cnc(C)c1`, the Activity [1] is reported as 77%, the fraction unbound [2] is reported as 0.0004 and the concentration at 4 h [3] is reported as 19.5 µM. For the same compound, the Activity [4] was 94%, the Activity [5] was “inactive” and the Activity [6] was 502%. The Activity [7] was 66%, the concentration at 4 h [8] was 4.4 µM and the logP [9] was 5.25. For the same compound, the Activity [10] was 63%, the Activity [11] was 57% and the inhibition [12] was “inactive”. For the same compound, the inhibition [13] was 71%, the solubility thermodynamic [14] was 1170 µg/mL (≈ 2730 µM) and the Cp [15] was “BLD”. It also gave an Activity [16] of 955%.
